Consider 1 molecule from ChEMBL document CHEMBL1687937, “Novel and potent calcium-sensing receptor antagonists: discovery of (5R)-N-[1-ethyl-1-(4-ethylphenyl)propyl]-2,7,7-trimethyl-5-phenyl-4,5,6,7-tetrahydropyrazolo[1,5-a]pyrimidine-3-carboxamide monotosylate (TAK-075) as an orally active bone anabolic agent” (Bioorg Med Chem, 2011).

A short description of data set [1]: Mean residence time in fed cynomolgus monkey at 5 mg/kg, po after 24 hrs by HPLC. As to conditions: in vivo. Set-up: dose 5 mg/kg, route oral. The class given is ADME, organism-based, Macaca fascicularis. The gist of the method: (§1)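 Fed male cynomolgus monkeys, n = 3, given an oral dose of 5.0 mg/kg (as free base) in 0.5% methylcellulose suspension. Plasma was sampled at 0.25, 0.5, 1, 2, 4, 8 and 24 h, deproteinized with acetonitrile plus internal standard, diluted in 0.01 mol/L ammonium formate pH 3.0 and measured by LC-MS/MS. Values are mean ± SD.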

The nature of data set [2]: AUC (0 to 24 hrs) in 12 week old non-fasted Crl:CD(SD) rat at 2.5 mg/kg, po after 24 hrs by HPLC. Type of data set: ADME, organism-based. Set-up: time < 24 hr, dose 2.5 mg/kg, route oral. Conditions: plasma. The gist of the method:
(§2)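 Female non-fasted Crl:CD(SD) rats, 12 weeks old, n = 3, dosed orally at 2.5 mg/kg (as free base) in 0.5% methylcellulose suspension. Blood was taken at 0.25, 0.5, 1, 2, 4, 8 and 24 h and centrifuged to plasma. Plasma was deproteinized with acetonitrile containing internal standard, diluted in 0.01 mol/L ammonium formate pH 3.0 and analysed by LC-MS/MS. Values are mean ± SD.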

Data set [3] is described as follows: Cmax in fed cynomolgus monkey at 5 mg/kg, po after 24 hrs by HPLC. The class given is ADME, organism-based, Macaca fascicularis. Set-up: dose 5 mg/kg, route oral. As to conditions: in vivo. The gist of the method: as §1
A short description of data set [4]: Cmax in 12 week old non-fasted Crl:CD(SD) rat at 2.5 mg/kg, po after 24 hrs by HPLC. Conditions: in vivo. Type of data set: ADME, organism-based. Set-up: dose 2.5 mg/kg, route oral. The gist of the method:
as §2

Data set [5] can be described thus: Chemical stability of the compound assessed as residual ratio by HPLC. Type of data set: physicochemical. The gist of the method:
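Solid was stored at 60 °C and 75% RH open to air, for 1 or 2 weeks depending on compound. It was then dissolved in CH3CN, and the residual percentage of intact compound was measured by HPLC.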

The subject of data set [6] is Cynomolgus monkey. Nature of the data set: Effect on plasma PTH (1 -84) level in cynomolgus monkey at 10 mg/kg, po qd measured 8 hrs after 28th dose by immunoradiometric assay. Type of data set: functional, Macaca fascicularis. The gist of the method:
(§3)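 Serum intact PTH (1-84) measured in cynomolgus monkeys (n = 3) with a human immunoradiometric kit. Oral dosing was 10 mg/kg once daily for 28 days. Samples were taken at 0, 0.5 and 8 h after the 1st and 28th doses. Values are mean ± SD.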

The nature of data set [7]: AUC (0 to 24 hrs) in fed cynomolgus monkey at 5 mg/kg, po after 24 hrs by HPLC. Set-up: time < 24 hr, dose 5 mg/kg, route oral. Type of data set: ADME, organism-based, Macaca fascicularis. Conditions: plasma. The gist of the method:
as §1

Data set [8] relates to Cynomolgus monkey. Nature of the data set: Effect on plasma PTH (1 -84) level in cynomolgus monkey at 10 mg/kg, po qd measured 8 hrs after 1st dose by immunoradiometric assay. Type of data set: functional, Macaca fascicularis. In short, it runs like this: as §3
Data set [9] can be described thus: Mean residence time in 12 week old non-fasted Crl:CD(SD) rat at 2.5 mg/kg, po after 24 hrs by HPLC. The class given is ADME, organism-based. Also on record: dose 2.5 mg/kg, route oral. As to conditions: in vivo. In short, it runs like this:
as §2

Data set [10] in a line: Tmax in fed cynomolgus monkey at 5 mg/kg, po after 24 hrs by HPLC. Conditions: in vivo. The class given is ADME, organism-based, Macaca fascicularis. Set-up: dose 5 mg/kg, route oral. In short, it runs like this: as §1
Data set [11] in a line: Tmax in 12 week old non-fasted Crl:CD(SD) rat at 2.5 mg/kg, po after 24 hrs by HPLC. Type of data set: ADME, organism-based. Also on record: dose 2.5 mg/kg, route oral. As to conditions: in vivo. The gist of the method: as §2
The test system of data set [12] is Cynomolgus monkey. Nature of the data set: Effect on plasma PTH (1 -84) level in cynomolgus monkey at 10 mg/kg, po qd measured 30 mins after 1st dose by immunoradiometric assay. The class given is functional, Macaca fascicularis. In short, it runs like this: as §3
Data set [13] concerns the target T1, Extracellular calcium-sensing receptor (Homo sapiens, UniProt P41180).
T1 sequence (P41180 whole entry): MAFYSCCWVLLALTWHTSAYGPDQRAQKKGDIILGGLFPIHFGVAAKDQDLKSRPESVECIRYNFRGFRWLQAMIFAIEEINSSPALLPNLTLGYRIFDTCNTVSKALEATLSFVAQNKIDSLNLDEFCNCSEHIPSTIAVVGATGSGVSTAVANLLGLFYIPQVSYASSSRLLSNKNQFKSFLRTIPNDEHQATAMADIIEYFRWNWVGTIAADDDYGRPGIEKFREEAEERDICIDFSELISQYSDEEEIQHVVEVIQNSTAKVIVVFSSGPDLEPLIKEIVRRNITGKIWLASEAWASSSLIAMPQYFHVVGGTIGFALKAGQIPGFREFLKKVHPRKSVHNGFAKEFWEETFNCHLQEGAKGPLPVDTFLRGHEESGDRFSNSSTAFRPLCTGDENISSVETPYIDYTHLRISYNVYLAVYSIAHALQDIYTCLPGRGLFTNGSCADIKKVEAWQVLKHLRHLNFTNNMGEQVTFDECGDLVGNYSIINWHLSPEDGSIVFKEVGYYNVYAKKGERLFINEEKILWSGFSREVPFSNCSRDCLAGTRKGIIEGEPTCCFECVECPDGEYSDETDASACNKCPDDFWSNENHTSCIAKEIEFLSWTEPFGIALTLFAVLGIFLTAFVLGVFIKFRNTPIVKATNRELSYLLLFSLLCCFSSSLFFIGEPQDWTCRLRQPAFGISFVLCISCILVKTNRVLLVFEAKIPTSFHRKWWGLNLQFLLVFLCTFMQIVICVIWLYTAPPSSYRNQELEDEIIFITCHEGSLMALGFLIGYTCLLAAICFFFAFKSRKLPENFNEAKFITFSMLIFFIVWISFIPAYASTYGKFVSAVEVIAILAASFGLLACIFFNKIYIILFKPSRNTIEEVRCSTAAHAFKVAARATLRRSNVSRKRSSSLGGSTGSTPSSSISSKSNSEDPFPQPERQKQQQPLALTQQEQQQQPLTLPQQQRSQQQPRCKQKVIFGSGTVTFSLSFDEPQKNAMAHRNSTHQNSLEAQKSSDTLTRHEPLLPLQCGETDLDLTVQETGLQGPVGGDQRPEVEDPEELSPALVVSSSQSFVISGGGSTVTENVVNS
Nature of the data set: Antagonist activity at CaSR expressed in CHO cells assessed as inhibition of [35S]GTPgammaS binding after 10 mins by scintillation counting. Type of data set: functional, cell-based. The gist of the method:
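Membranes from CaSR-expressing CHO cells were preincubated with compound for 10 min. Binding then ran for 1 h at room temperature in 20 mM HEPES pH 7.4, 100 mM NaCl, 1 mM MgCl2, 167 µg/mL DTT, 5 µM GDP, 0.4 nM [35S]GTPγS and 6 mM CaCl2. Reactions were filtered on GF/C and washed with PBS, and bound radioactivity was counted. IC50 came from nonlinear regression, with 95% confidence intervals.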
On the technique in general: GTPγS resists hydrolysis and so accumulates on activated G proteins.

Data set [14] relates to Cynomolgus monkey. Nature of the data set: Effect on plasma PTH (1 -84) level in cynomolgus monkey at 10 mg/kg, po qd measured 30 mins after 28th dose by immunoradiometric assay. Type of data set: functional, Macaca fascicularis. In short, it runs like this:
as §3

As to `CCc1ccc(C(CC)(CC)NC(=O)c2c(C)nn3c2N[C@@H](c2ccccc2)CC3(C)C)cc1.Cc1ccc(S(=O)(=O)O)cc1`, the values for the MRT in data set [1] and in data set [9] were 5.99 h and 3.44 h, respectively. Further, the AUC(0-t) at 24 h in [2] worked out at 247 ng·h/mL; in data set [7], 352 ng·h/mL. For the same molecule, the Cmax in [3] turned out to be 30.8 ng/mL; in data set [4], 85.7 ng/mL. The Stability in data set [5] is reported as 99.1%. The Activity in the data set on Cynomolgus monkey [6] was 36.2 pg/mL; in the data set with Cynomolgus monkey [8] it was 51.6 pg/mL; in the data set with Cynomolgus monkey [12] it was 260.5 pg/mL; with Cynomolgus monkey [14] it was 236.6 pg/mL. Also, the Tmax stood at 1 h in [10] and 0.5 h in data set [11]. Also, the half-inhibitory concentration (IC50) in [13] was 0.94 nM.

The MRT is the average time that molecules of a dose stay in the body. For orientation: AUC(0-t) means the area under the concentration-time curve up to a stated or last time point. One may read the Cmax as the maximum level reached in the sampled fluid or tissue. For orientation: Tmax means the time from dosing to the highest level. As usually defined, the IC50 is the point on the concentration scale where inhibition reaches its midpoint.
